Data: ChEMBL document CHEMBL1125146, “The development of a novel series of (quinolin-2-ylmethoxy)phenyl-containing compounds as high-affinity leukotriene receptor antagonists. 3. Structural variation of the acidic side chain to give antagonists of enhanced potency” (J Med Chem, 1990)
Activity calls are given as the source filed them. The calls are words filed in the database; no cut-off is given here.

What was measured:
Cavia porcellus [1] = species on record: Cavia porcellus; assay: Inhibition of leukotriene-induced contractions of peripheral guinea pig lung strip; type: functional, organism-based
In short: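 Peripheral guinea pig lung parenchymal strips were challenged with single spasmogen concentrations (LTC4, LTD4 or LTE4), washed, equilibrated, then rechallenged with or without compound. Compound was preincubated at least 5 min before spasmogen. Each tissue served as its own control and was standardized with 1 μM histamine.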

[2] = molecular target: Cavia porcellus CysLT1 receptor; assay: In vitro binding affinity against cysteinyl leukotriene D4 receptor from guinea pig lung membrane
Cavia porcellus [3] = assay: (§1) Tested in vivo for LTD4-induced […] after oral administration by Dermal wheal assay method; type: functional; design: concentration or dose not given beside the values
In short: (§2)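 Guinea pigs dosed orally, usually at a single dose, with full dose-response curves for selected compounds. Read-out was antagonism of wheal and flare from intradermal injection of 100 ng LTD4. Five or more animals per dose.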

Cavia porcellus [4] = assay: (§3) Tested in vivo for antigen-induced systemic anaphylaxis after oral administration; type: functional; design: concentration or dose not given beside the values
Cavia porcellus [5] = assay: Tested in vivo for LTD4-induced […] after oral administration by Dermal wheal assay method; inactive; type: functional, organism-based; in short: as §2
Cavia porcellus [6] = assay: Tested in vivo for antigen-induced systemic anaphylaxis after oral administration; inactive; type: functional, organism-based
Cavia porcellus [7] = assay: as §3; type: functional
Cavia porcellus [8] = assay: as §1; type: functional; in short: as §2

SMILES	IC50 (Cavia porcellus [1])	Ki [2]	Inhibition (Cavia porcellus [3])	Inhibition (Cavia porcellus [4])	ED50 (Cavia porcellus [5])	ED50 (Cavia porcellus [6])	ED50 (Cavia porcellus [7])	ED50 (Cavia porcellus [8])
c1ccc2nc(COc3ccc(OCCCc4nnn[nH]4)cc3)ccc2c1	250 nM	69 nM						
c1cc(OCCCc2nnn[nH]2)cc(OCc2ccc3ccccc3n2)c1	79 nM	42 nM						
O=C(O)CCC(Cc1ccc(OCc2ccc3ccccc3n2)cc1)c1ccccc1 (stereo unspecified)	65 nM	31 nM	33%	50%				
CCCc1c(OCC(O)COc2ccc3c(=O)cc(C(=O)O)oc3c2CCC)ccc(C(C)=O)c1O (stereo unspecified) [FPL-55712]	800 nM				inactive	inactive		
CC(CCCC(=O)O)c1cccc(OCc2ccc3ccccc3n2)c1 (stereo unspecified)	500 nM	90 nM						
CCCC(CCC(=O)O)Cc1ccc(OCc2ccc3ccccc3n2)cc1 (stereo unspecified)	30 nM	21 nM					9.7 mg/kg	6.5 mg/kg
c1ccc2nc(COc3ccc(CCCCc4nnn[nH]4)cc3)ccc2c1	45 nM		38%	100%				
c1ccc(C(CCc2nnn[nH]2)Cc2cccc(OCc3ccc4ccccc4n3)c2)cc1 (stereo unspecified)	24 nM	14 nM	61%					
CC(CCCc1nnn[nH]1)c1ccc(OCc2ccc3ccccc3n2)cc1 (stereo unspecified)	170 nM	43 nM						
c1ccc(C(CCc2nnn[nH]2)Cc2ccc(OCc3ccc4ccccc4n3)cc2)cc1 (stereo unspecified)	14 nM	8 nM						
CC(CCCc1nnn[nH]1)c1cccc(OCc2ccc3ccccc3n2)c1 (stereo unspecified)	250 nM	31 nM	62%					
CCCC(CCc1nnn[nH]1)Cc1cccc(OCc2ccc3ccccc3n2)c1 (stereo unspecified)	16 nM	11 nM	38%					
CC(CCc1cccc(OCc2ccc3ccccc3n2)c1)Cc1nnn[nH]1 (stereo unspecified)	45 nM	17 nM		27%				2.8 mg/kg
CC(CCc1cccc(OCc2ccc3ccccc3n2)c1)CC(=O)O (stereo unspecified)	800 nM	70 nM						
O=C(O)CCC(Cc1cccc(OCc2ccc3ccccc3n2)c1)c1ccccc1 (stereo unspecified)	56 nM	52 nM	78%	100%				
c1ccc2nc(COc3ccc(CCC4(Cc5nnn[nH]5)CCCC4)cc3)ccc2c1	37 nM	25 nM					2.8 mg/kg	4.2 mg/kg
O=C(O)CCCCc1cccc(OCc2ccc3ccccc3n2)c1	370 nM	100 nM						

SMILES	IC50 (Cavia porcellus [1])	Ki [2]	Inhibition (Cavia porcellus [3])	Inhibition (Cavia porcellus [4])	ED50 (Cavia porcellus [5])	ED50 (Cavia porcellus [6])	ED50 (Cavia porcellus [7])	ED50 (Cavia porcellus [8])
CC(CCC(=O)O)Cc1cccc(OCc2ccc3ccccc3n2)c1 (stereo unspecified)	500 nM	140 nM						
O=C(O)CC1CCCC1Cc1ccc(OCc2ccc3ccccc3n2)cc1 (stereo unspecified)	90 nM	100 nM						
CCCC(CCC(=O)O)Cc1cccc(OCc2ccc3ccccc3n2)c1 (stereo unspecified)	70 nM	50 nM						
CCCc1c(OCCCCc2nnn[nH]2)ccc(C(C)=O)c1O [TOMELUKAST]	1500 nM						> 30 mg/kg	> 30 mg/kg
CC(CCc1ccc(OCc2ccc3ccccc3n2)cc1)Cc1nnn[nH]1 (stereo unspecified)	20 nM	25 nM						
CCCC(CCc1nnn[nH]1)Cc1ccc(OCc2ccc3ccccc3n2)cc1 (stereo unspecified)	32 nM						7 mg/kg	7.2 mg/kg
c1cc(CCCCc2nnn[nH]2)cc(OCc2ccc3ccccc3n2)c1	105 nM	20 nM	16%	83%				
O=C(O)CC1(CCc2ccc(OCc3ccc4ccccc4n3)cc2)CCCC1	60 nM	51 nM	73%	17%				
CC(CCC(=O)O)Cc1ccc(OCc2ccc3ccccc3n2)cc1 (stereo unspecified)	100 nM	43 nM						
CC(CCc1nnn[nH]1)Cc1cccc(OCc2ccc3ccccc3n2)c1 (stereo unspecified)	150 nM	34 nM	40%					
O=C(O)CCCCc1ccc(OCc2ccc3ccccc3n2)cc1	450 nM	110 nM						
O=C(O)CCCOc1ccc(OCc2ccc3ccccc3n2)cc1	800 nM	1200 nM						
CC(Cc1cccc(OCc2ccc3ccccc3n2)c1)CC(C)C(=O)O (stereo unspecified)	500 nM	24 nM						
COc1cc(C(=O)NS(=O)(=O)c2ccccc2)ccc1Cn1ncc2ccc(NC(=O)OC3CCCC3)cc21 [ICI-198615]	0.4 nM	0.2 nM		0%				> 30 mg/kg
c1ccc2nc(COc3ccc(CC4CCCC4Cc4nnn[nH]4)cc3)ccc2c1 (stereo unspecified)	20 nM	15 nM					12 mg/kg	10 mg/kg
CC(CCCc1cccc(OCc2ccc3ccccc3n2)c1)C(=O)O (stereo unspecified)	75 nM	85 nM						
CC(CCc1nnn[nH]1)Cc1ccc(OCc2ccc3ccccc3n2)cc1 (stereo unspecified)	27 nM	12 nM					1.2 mg/kg	2.5 mg/kg
